# Screening data deposited in PubChem BioAssay by Sanford-Burnham Center for Chemical Genomics.
# NR3A LBD binder – NR3A (human) ligand-binding domain modulation; NR3A LBD differential scanning fluorimetry, Tm shift; 0% = protein alone, 100% = glycine-bound protein; Tm shift relative to glycine control, % at 25 µM; 340,000 tested, 2.5% active;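 active means melting temperature shift of at least 10% of the positive control shift, at one fixed dose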
# SENP1 inh – blocks the human SENP1 SUMO protease catalytic domain. inhibition, % at 10 µM. 360,000 tested, 0.21% active. recombinant SENP1 catalytic domain, CyPet-SUMO1-YPet FRET cleavage. AID 624204;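 active means inhibition at least 30% at 10 µM, raw YFP signal under a set limit, fluorescence ratio 0.5 to 1.5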;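 further: 0% = enzyme with DMSO and 100% = no enzyme wells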
# Target sequence (Q9P0U3 419-644 limits assumed): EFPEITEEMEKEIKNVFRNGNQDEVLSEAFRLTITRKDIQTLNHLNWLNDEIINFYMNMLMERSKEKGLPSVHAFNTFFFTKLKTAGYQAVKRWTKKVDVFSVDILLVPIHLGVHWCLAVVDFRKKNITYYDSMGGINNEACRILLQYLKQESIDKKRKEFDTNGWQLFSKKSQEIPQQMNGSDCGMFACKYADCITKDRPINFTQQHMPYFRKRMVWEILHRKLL
#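 Assay system: hSENP1 catalytic domain, recombinant. Amount: SENP1 enzyme, 20 pM final. Schedule: 50 min reaction, RT, dark. Technique: FRET, CFP and YFP emission. Control set: no-enzyme wells low, DMSO-plus-enzyme wells high control.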
# EBI2 block – blocks human EBI2 receptor beta-arrestin signaling. EBI2 beta-arrestin recruitment, luminescence, 7a,25-OHC stimulated. inhibition, % at 5 µM. 360,000 tested, 0.81% active. AID 651636; in the data active means inhibition above about 38%;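 further: enzyme fragment complementation signal reports receptor beta-arrestin coupling in cells; 0% = agonist plus DMSO wells and 100% = wells without agonist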
# Target sequence (P32249 whole entry, looked up, the tested form may be a part): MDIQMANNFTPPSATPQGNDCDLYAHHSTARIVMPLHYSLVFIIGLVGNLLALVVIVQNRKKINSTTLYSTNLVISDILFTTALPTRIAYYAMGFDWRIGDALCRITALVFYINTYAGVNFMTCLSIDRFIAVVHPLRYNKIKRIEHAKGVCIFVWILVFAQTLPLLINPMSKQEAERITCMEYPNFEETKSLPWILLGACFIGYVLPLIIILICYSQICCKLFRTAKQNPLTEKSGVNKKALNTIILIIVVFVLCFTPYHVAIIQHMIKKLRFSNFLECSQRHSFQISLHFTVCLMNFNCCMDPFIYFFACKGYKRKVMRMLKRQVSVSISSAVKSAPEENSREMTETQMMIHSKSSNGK
# MPTP inh – permeability transition pore inhibition; isolated mouse mitochondria, Ca2+ swelling absorbance, 30 min; inhibition, % at 10 µM; 360,000 tested, 1.4% active;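 active means inhibition of 50% or more, scaled per plate between neutral and stimulator controls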;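 further: 0% = DMSO wells given calcium and 100% = 1 mM EGTA wells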
# An asterisk follows results filed as active; . = no result shown. The list is not random: actives were taken first. Their share in the collection is about 4.4%.
SMILES,NR3A LBD binder,SENP1 inh,EBI2 block,MPTP inh
COc1ccc(NC(=O)CCC(=O)OCc2ccc([N+](=O)[O-])cc2)cc1,20*,1,-7,-1
COc1cc([N+](=O)[O-])ccc1NC(=O)CSc1nncn1-c1cccnc1,-1,0,-13,1
Cc1ccc(S(=O)(=O)N2CCC(NC(=O)c3ccccc3)CC2)cc1,-1,0,-8,0
CCOC(=O)c1sc(Nc2nc3ccc(OC)cc3s2)cc1C,16*,-67,13,15
COc1ccccc1NC(=S)N(Cc1ccccc1)Cc1ccccn1,13*,0,-3,0
CCCCNc1c(-c2ccc(SC(C)CC)cc2)nc2ccc(Cl)cn12 (stereo unspecified),.,-22,12,4
CC(C)(C)N(NC(=O)Nc1ccc(F)cc1)C(=O)c1ccccc1,-1,1,-13,-1
O=C(/C=C/c1ccccc1)Nc1cccc(C(=O)NCCCc2ccccc2)c1,27*,4,18,0
Nc1cc2c(cc1Cl)-c1ccc([N+](=O)[O-])cc1C2=NO,477*,90,0,-1
COc1ccc(S(=O)(=O)Nc2cc(C)ccc2OC)cc1C,12*,1,-11,0
CC(C)C[C@H]1C(=O)N2CCC[C@H]2[C@]2(O)O[C@](NC(=O)C3C=C4c5cccc6[nH]c(Br)c(c56)C[C@H]4N(C)C3)(C(C)C)C(=O)N12 (stereo partly specified),-8,-4,90*,-1
CSc1cccc(NS(=O)(=O)c2ccccc2)c1,20*,6,6,-1
CC(C)CC(NC(=O)C(NC(=O)C1CCC(=O)N1C(=O)OCc1ccccc1)C(C)C)C(=O)N1CCCC1C(N)=O (stereo unspecified),-1,2,-5,-1
CC(C)Oc1ccc(C(=O)NC2(C(F)(F)F)NC(=O)N(CCCc3ccccc3)C2=O)cc1 (stereo unspecified),14*,5,5,6
Cc1nc(C(=O)N2CCOCC2)sc1C1(C)CC(c2ccccc2)=NO1 (stereo unspecified),14*,2,-5,0
CCOc1ccc(N2CC(C(=O)Nc3cccc(S(=O)(=O)N4CCCCC4)c3)CC2=O)cc1 (stereo unspecified),-17,-1,39,-1
CCOC(=O)c1c(NC(=O)C(C)N2CCN(S(=O)(=O)c3cccs3)CC2)sc2c1CCC(C)C2 (stereo unspecified),1,1,8,0
CC(=O)OC[C@@H]1CN(Cc2ccccc2)C[C@H](n2cnc3c(NC4CC4)ncnc32)O1,.,-2,10,1
COc1cc(NS(=O)(=O)c2ccc(C)cc2)ccc1-n1cnnn1,-3,1,5,2
O=C1N(c2ccccc2)C2CS(=O)(=O)CC2N1c1ccc(Cl)c(Cl)c1 (stereo unspecified),30*,2,-10,0
O=C1Nc2ccccc2C1Cc1ccccc1 (stereo unspecified),-1,4,2,1
CC(C)(C)c1cc(C(=O)N/N=C/c2ccncc2)n[nH]1,468*,1,0,-1
CC1(C)N=C(N)NC(=NCCCOc2ccc([N+](=O)[O-])cc2)N1,.,0,1,0
O=C(CC1Nc2ccccc2NC1=O)NCCCN1CCCCCC1 (stereo unspecified),-2,-25,-3,-5
CCOc1ccccc1NC(=S)NNS(=O)(=O)c1c(C)cc(C)cc1C,-9,3,-8,5
SMILES,NR3A LBD binder,SENP1 inh,EBI2 block,MPTP inh
CN(C)c1c(-c2ccccc2)cc(-c2ccccc2)[nH]c1=O,.,-40,-12,0
Cc1ccc(-c2nnn(CC(=O)N(Cc3ccccc3)C(C(=O)NC(C)(C)C)c3ccncc3)n2)o1 (stereo unspecified),14*,0,-3,0
Cc1nc2ccc(NC(=O)c3ccc(Br)o3)cc2s1,-24,-21,0,2
Oc1ccc(C2=NN(c3ccccc3)C(c3ccc(F)cc3)C2)cc1 (stereo unspecified),21*,-59,17,2
N=C1/C(=C/c2cccn2CCOc2ccccc2)C(=O)N=C2SC=C(c3ccccc3)N12,23*,-41,41*,15
Fc1cc(F)c2nc(Nc3nc4cc5c(cc4s3)OCO5)sc2c1,16*,-35,7,37
CCCc1nc2c(=O)n(C)c(=O)nc-2n(C)n1,-1,34*,5,0
CCOC(=O)C1=CN(Cc2cccc(-c3ccc(F)cc3)c2)S(=O)(=O)N(C)C1C (stereo unspecified),13*,1,18,2
CC1CN(C(=O)CCNC(=O)c2ccc(Cl)cc2)CC(C)O1 (stereo unspecified),-1,1,-6,0
O=C1CCCC(=O)C1=C1SCCCS1,11*,2,-6,2
CC(=O)N[C@@H](Cc1c[nH]c2ccccc12)C(=O)OCC(=O)Nc1cc(C)on1,-2,5,-2,-2
CNc1nc(N/N=C/c2ccc([N+](=O)[O-])cc2)nc(Nc2ccccc2)n1,30*,-1,0,0
COC(=O)/C=C1/SC(=NC(=O)c2cccc([N+](=O)[O-])c2)NC1=O,15*,0,-6,7
CCOC(=O)c1c(NC(=S)NC)sc2c1CC(C)(C)SC2,-31,-34,-5,14
CCOc1ccc(S(=O)(=O)N2CCC(C(=O)N3CCc4ccccc4C3)CC2)cc1,20*,2,26,-2
COc1ccc(NC(=S)Nc2ccccc2)c(OC)c1,-1,2,-4,1
Cc1cccc(C2=NN(c3ccc(Br)cc3)[C@@H](C(=O)N3CCOC3=O)[C@@H]2c2ccc(Cl)cc2)c1,17*,-129,3,-2
O=C(/C=C/c1cccc([N+](=O)[O-])c1)Nc1cccc(NC(=O)c2ccco2)c1,27*,0,-9,-24
O=C(NC(Cc1c[nH]c2ccccc12)C(=O)O)c1cccc(S(=O)(=O)N2CCCCC2)c1 (stereo unspecified),.,1,-9,1
O=C(Nc1ccc2nn(-c3ccccc3)nc2c1)c1ccc(Br)o1,19*,-16,14,12
O=c1[nH]c(-c2ccc(O)cc2)nc2scc(-c3cccs3)c12,19*,-62,11,11
COc1ccc(S(=O)(=O)c2nnn(-c3cccc(Cl)c3)c2N)cc1,19*,0,-2,2
Cc1ccc(S(=O)(=O)N2CCN(C(=O)c3cc(S(=O)(=O)N4CCOCC4)ccc3Cl)CC2)c(C)c1,12*,0,-8,0
O=C(N/N=C/c1cccc(O)c1)NC1CCCCC1,-2,1,23,0
Cc1cc(S(=O)(=O)N2CCOCC2)ccc1OCC(=O)Nc1cccc(F)c1,37*,0,13,0
CC(C)=CCOc1ccc([C@@H]2COc3c(ccc4c3C=CC(C)(C)O4)C2)c(O)c1,15*,3,22,4
